From ChEMBL document CHEMBL4024721, “C-2 (E)-4-(Styryl)aniline substituted diphenylpyrimidine derivatives (Sty-DPPYs) as specific kinase inhibitors targeting clinical resistance related EGFRT790M mutant” (Bioorg Med Chem, 2017)

Tests used:
A-431 = assay: Antiproliferative activity against human A431 cells harboring wild type EGFR assessed as decrease in cell viability after 72 hrs by MTT assay; assay type: ADME, cell-based; conditions: A-431, 72 h
[1] = target: Epidermal growth factor receptor (Homo sapiens, UniProt P00533); assay type: ADME
[2] = tested on: Epidermal growth factor receptor (Homo sapiens), P00533 [L858R,T790M]; assay: Potency index, ratio of gefitinib IC50 to test compound IC50 for recombinant human EGFR T790M/L858R double mutant (695 to end residues)
NCI-H1975 [3] = assay: Antiproliferative activity against human NCI-H1975 cells harboring EGFR T790M/L858R double mutant assessed as decrease in cell viability after 72 hrs by MTT assay; assay type: functional, cell-based; conditions: NCI-H1975, 72 h
[4] = target: Epidermal growth factor receptor (Homo sapiens, UniProt P00533, L858R/T790M)
[5] = Antiproliferative activity against NHBE cells assessed as decrease in cell viability after 72 hrs by MTT assay; assay type: ADME, cell-based; conditions: Homo sapiens
HCC827 = assay: Antiproliferative activity against human HCC827 cells harboring EGFR del E746 to A750 mutant assessed as decrease in cell viability after 72 hrs by MTT assay; assay type: functional, cell-based; conditions: HCC827, 72 h
A549 = assay: Antiproliferative activity against human A549 cells harboring EGFR K-ras mutant assessed as decrease in cell viability after 72 hrs by MTT assay; assay type: functional, cell-based; conditions: A549, 72 h
NCI-H1975 [6] = assay: Induction of apoptosis in human NCI-H1975 cells harboring EGFR T790M/L858R double mutant assessed as viable cells at 1 uM after 72 hrs by annexin V/FITC staining-based flow cytometric method relative to control; assay type: functional; conditions: NCI-H1975, 72 h, read-out: Activity
How it was run: (§1)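 H1975 cells (ATCC), grown as monolayers at 37 °C in humidified 5% CO2, were incubated with compound at the indicated concentrations for 72 h. They were then stained with annexin V/FITC and analysed by flow cytometry. The data shown come from one representative experiment.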

NCI-H1975 [7] = assay: Induction of apoptosis in human NCI-H1975 cells harboring EGFR T790M/L858R double mutant assessed as late apoptotic cells at 1 uM after 72 hrs by annexin V/FITC staining-based flow cytometric method relative to control; assay type: functional; how it was run: as §1
NCI-H1975 [8] = assay: Induction of apoptosis in human NCI-H1975 cells harboring EGFR T790M/L858R double mutant assessed as late apoptotic cells at 8 uM after 72 hrs by annexin V/FITC staining-based flow cytometric method relative to control; assay type: functional; how it was run: as §1
NCI-H1975 [9] = assay: Induction of apoptosis in human NCI-H1975 cells harboring EGFR T790M/L858R double mutant assessed as viable cells at 4 uM after 72 hrs by annexin V/FITC staining-based flow cytometric method relative to control; assay type: functional; conditions: NCI-H1975, 72 h, read-out: Activity; how it was run: as §1
NCI-H1975 [10] = assay: Induction of apoptosis in human NCI-H1975 cells harboring EGFR T790M/L858R double mutant assessed as early apoptotic cells at 8 uM after 72 hrs by annexin V/FITC staining-based flow cytometric method relative to control; assay type: functional; how it was run: as §1
NCI-H1975 [11] = assay: Induction of apoptosis in human NCI-H1975 cells harboring EGFR T790M/L858R double mutant assessed as necrotic cells at 8 uM after 72 hrs by annexin V/FITC staining-based flow cytometric method relative to control; assay type: functional; how it was run: as §1
NCI-H1975 [12] = assay: Induction of apoptosis in human NCI-H1975 cells harboring EGFR T790M/L858R double mutant assessed as early apoptotic cells at 1 uM after 72 hrs by annexin V/FITC staining-based flow cytometric method relative to control; assay type: functional; how it was run: as §1
NCI-H1975 [13] = assay: Induction of apoptosis in human NCI-H1975 cells harboring EGFR T790M/L858R double mutant assessed as early apoptotic cells at 4 uM after 72 hrs by annexin V/FITC staining-based flow cytometric method relative to control; assay type: functional; how it was run: as §1
NCI-H1975 [14] = assay: Induction of apoptosis in human NCI-H1975 cells harboring EGFR T790M/L858R double mutant assessed as viable cells at 8 uM after 72 hrs by annexin V/FITC staining-based flow cytometric method relative to control; assay type: functional; conditions: NCI-H1975, 72 h, read-out: Activity; how it was run: as §1
NCI-H1975 [15] = assay: Induction of apoptosis in human NCI-H1975 cells harboring EGFR T790M/L858R double mutant assessed as necrotic cells at 4 uM after 72 hrs by annexin V/FITC staining-based flow cytometric method relative to control; assay type: functional; how it was run: as §1
NCI-H1975 [16] = assay: Induction of apoptosis in human NCI-H1975 cells harboring EGFR T790M/L858R double mutant after 72 hrs by annexin V/FITC staining-based flow cytometric method; assay type: functional, cell-based; how it was run: as §1
NCI-H1975 [17] = assay: Induction of apoptosis in human NCI-H1975 cells harboring EGFR T790M/L858R double mutant assessed as necrotic cells at 1 uM after 72 hrs by annexin V/FITC staining-based flow cytometric method relative to control; assay type: functional; how it was run: as §1
NCI-H1975 [18] = assay: Induction of apoptosis in human NCI-H1975 cells harboring EGFR T790M/L858R double mutant assessed as late apoptotic cells at 4 uM after 72 hrs by annexin V/FITC staining-based flow cytometric method relative to control; assay type: functional; how it was run: as §1

| Structure (SMILES) | IC50 (A-431) | IC50 [1] | Ratio IC50 [2] | IC50 (NCI-H1975 [3]) | IC50 [4] | IC50 [5] | IC50 (HCC827) | IC50 (A549) | also measured |
| --- | --- | --- | --- | --- | --- | --- | --- | --- | --- |
| C=CC(=O)Nc1cccc(Nc2nc(Nc3ccc(/C=C/c4cc(Cl)cc(Cl)c4)cc3)ncc2Cl)c1 | 6.56 µM | 1.04 µM | 45 to 177 | 6.98 µM | 0.0113 µM | 35.2 µM | 9.16 µM | 15.8 µM | – |
| C=CC(=O)Nc1cccc(Nc2nc(Nc3ccc(/C=C/c4cc(C)cc(C)c4)cc3)ncc2F)c1 | 10.6 µM | 0.539 µM | 45 to 177 | 2.91 µM | 0.011 µM | 22.5 µM | 2.07 µM | 12.8 µM | viability at 1 µM (NCI-H1975 [6]): 55.9%; Activity (NCI-H1975 [7]): 22.7%; Activity (NCI-H1975 [8]): 76.1%; viability at 4 µM (NCI-H1975 [9]): 45.7%; Activity (NCI-H1975 [10]): 3.7%; Activity (NCI-H1975 [11]): 13.2%; Activity (NCI-H1975 [12]): 17.7%; Activity (NCI-H1975 [13]): 27.1%; viability at 8 µM (NCI-H1975 [14]): 7%; Activity (NCI-H1975 [15]): 1.4%; Activity (NCI-H1975 [16]): Dose-dependent effect; Activity (NCI-H1975 [17]): 3.7%; Activity (NCI-H1975 [18]): 25.8% |
| C=CC(=O)Nc1cccc(Nc2nc(Nc3ccc(/C=C/c4ccc(C)cc4C)cc3)ncc2Cl)c1 | 3.16 µM | 0.996 µM | 45 to 177 | 4.39 µM | 0.0068 µM | 15.8 µM | 9.71 µM | 4.94 µM | – |
| C=CC(=O)Nc1cccc(Nc2nc(Nc3ccc(/C=C/c4cc(C)cc(C)c4)cc3)ncc2Cl)c1 | 5.56 µM | 0.607 µM | 45 to 177 | 2.32 µM | 0.0265 µM | 17 µM | 4 µM | 5.59 µM | – |
| C=CC(=O)Nc1cccc(Nc2nc(Nc3ccc(/C=C/c4cc(Cl)cc(Cl)c4)cc3)ncc2F)c1 | 1.29 µM | 0.388 µM | 45 to 177 | 6.98 µM | 0.0142 µM | 5.42 µM | 10.8 µM | 7.01 µM | – |
| C=CC(=O)Nc1cccc(Nc2nc(Nc3ccc(N4CCN(C(C)=O)CC4)cc3OC)ncc2C(F)(F)F)c1 [ROCILETINIB] | 1.79 µM | – | – | 0.137 µM | – | 23.8 µM | 0.031 µM | 3.24 µM | – |
| C=CC(=O)Nc1cccc(Nc2nc(Nc3ccc(/C=C/c4cc(OC)cc(OC)c4)cc3)ncc2Cl)c1 | 1.78 µM | 0.216 µM | 45 to 177 | 3.76 µM | 0.0157 µM | 9.18 µM | 3.32 µM | 6.84 µM | – |
| C=CC(=O)Nc1cccc(Nc2nc(Nc3ccc(/C=C/c4ccc(C)cc4C)cc3)ncc2F)c1 | 3.11 µM | 0.387 µM | 45 to 177 | 7.16 µM | 0.0081 µM | 10.4 µM | > 20 µM | 1.32 µM | – |
| C=CC(=O)Nc1cccc(Oc2nc(Nc3ccc(/C=C/c4cc(C)cc(C)c4)cc3)ncc2Cl)c1 | 4.71 µM | 0.087 µM | 45 to 177 | 13.7 µM | 0.0224 µM | 6.07 µM | 11.7 µM | 10.8 µM | – |
